Data taken from PMC2965777 (Biochemistry, 2010).

How the values were obtained:
YAQ12A [1] = experiment: Sedimentation assay of YAQ12A aggregation; assay type: biochemical
Procedure, shortened: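 Disaggregated peptide was diluted to 100 µM in 10 mM sodium phosphate, pH 7.40, and held at 37 °C without agitation, with or without inhibitor added as lyophilized aliquots. After 98,000 × g for 1 h at 22 °C, 100 µL of the top third went onto analytical C18 RP-HPLC (A220, isocratic water:acetonitrile:TFA 87.5:12.5:0.1). Monomer was quantified from peak area against a standard curve; mean ± S.D. of three replicates.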

YAQ12A [2] = experiment: Electron microscopy of YAQ12A fibrillation products; assay type: biochemical; conditions: 100 μM YAQ12A with 500 μM 5QMe2, 40 h, 37 °C
Procedure, shortened: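 Aggregation products imaged by electron microscopy after incubating monomeric peptide in 10 mM sodium phosphate, pH 7.40, for 40 h at 37 °C, with or without inhibitor. Micrographs were recorded at 15,000 or 39,000× magnification, plus 1.4× from the CCD camera.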

[3] = Sedimentation equilibrium analytical ultracentrifugation of 5QMe2 alone; assay type: physicochemical
Procedure, shortened: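 Equilibrium sedimentation of inhibitor alone at 100 µM, 500 µM and 1 mM in 10 mM sodium phosphate, pH 7.40, at 20 °C, in six-sector cells with hourly scans. Rotor speed ran 3000 rpm (1 scan), 36,000 (16), 48,000 (13) and 60,000 rpm (19). A280 was used (A230 for 100 µM). Molecular weight came from global analysis of the three concentrations at each speed.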

[4] = Size exclusion chromatography, apparent molecular weight; assay type: physicochemical; conditions: Superdex Peptide 10/300; 10 mM sodium phosphate, 10 mM NaCl, pH 7.40; 0.5 mL/min; 100 μM YAQ12A, 170 μM 5QMe2; 230 nm

## Anth-K-Q-Q(Me2)-Q-Q(Me2)-Q-CONH2 [5QMe2]
YAQ12A [1]; 100 μM YAQ12A with 100 μM 5QMe2, time course, 37 °C
  time after which more rapid loss of soluble YAQ12A follows the lag period: ~ 70 h
YAQ12A [1]; 100 μM YAQ12A with 1 mM 5QMe2, time course to 110 h, 37 °C
  aggregation of YAQ12A over the time course: no aggregation was observed for the entire time period
YAQ12A [1]; 1 mM 5QMe2 added to 100 μM YAQ12A after 10 or 20 h of aggregation
  reversal of YAQ12A aggregation: did not reverse aggregation
YAQ12A [2]
  fibril formation of YAQ12A by electron microscopy: abrogates fibril formation
[3]; 100, 500 and 1000 μM, three rotor speeds
  association state of the inhibitor alone: monomeric
[3]; rotor speed 36,000 rpm
  molecular weight of 5QMe2 alone, three concentrations analysed globally: 988.5
[3]; rotor speed 48,000 rpm
  molecular weight of 5QMe2 alone, three concentrations analysed globally: 1000.0
[3]; rotor speed 60,000 rpm
  molecular weight of 5QMe2 alone, three concentrations analysed globally: 980.1
[4]
  MW^app by size exclusion chromatography: ~ 1176.0
